Tests used:
[1] = Thiol induced NO generation, through griess reaction expressed as % NO2- in presence of 5*10e-4 M L-cysteine
Summary of the method: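 Compound in DMSO diluted to 10^-4 M final in 1:1 v/v 50 mM phosphate buffer (pH 7.4)/MeOH containing 5 × 10^-4 M L-cysteine. Held 1 h at 37 °C, then treated with Griess reagent. Nitrite reported as % NO2- (mol/mol).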

[2] = molecular target: T1, Alpha-1A adrenergic receptor (Homo sapiens, UniProt P35348); assay: Inhibition of [3H]prazosin binding to cloned human Alpha-1A adrenergic receptor in CHO cells (chinese hamster ovary cells); type: cell-based
T1 sequence (P35348 whole entry): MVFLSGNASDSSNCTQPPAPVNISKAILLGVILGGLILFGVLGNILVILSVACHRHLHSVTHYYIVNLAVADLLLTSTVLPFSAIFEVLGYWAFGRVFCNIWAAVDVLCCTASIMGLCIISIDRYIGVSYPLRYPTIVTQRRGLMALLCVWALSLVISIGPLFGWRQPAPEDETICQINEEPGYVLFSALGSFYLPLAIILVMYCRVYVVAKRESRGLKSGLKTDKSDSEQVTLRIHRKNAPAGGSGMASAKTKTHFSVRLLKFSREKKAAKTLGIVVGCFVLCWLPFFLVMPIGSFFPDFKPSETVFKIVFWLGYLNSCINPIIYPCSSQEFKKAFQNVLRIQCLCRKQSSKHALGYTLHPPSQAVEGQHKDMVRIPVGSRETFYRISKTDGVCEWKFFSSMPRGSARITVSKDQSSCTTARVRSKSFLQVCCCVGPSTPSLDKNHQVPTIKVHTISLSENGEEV
Summary of the method: (§1)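 Membranes from CHO cells expressing cloned human α1a, α1b or α1d subtypes, [3H]prazosin competition binding.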

[3] = molecular target: T2, Alpha-1D adrenergic receptor (Homo sapiens, UniProt P25100); assay: Inhibition of [3H]-prazosin binding to cloned human Alpha-1D adrenergic receptor in CHO cells (chinese hamster ovary cells); type: cell-based; summary of the method: as §1
T2 sequence (P25100 whole entry): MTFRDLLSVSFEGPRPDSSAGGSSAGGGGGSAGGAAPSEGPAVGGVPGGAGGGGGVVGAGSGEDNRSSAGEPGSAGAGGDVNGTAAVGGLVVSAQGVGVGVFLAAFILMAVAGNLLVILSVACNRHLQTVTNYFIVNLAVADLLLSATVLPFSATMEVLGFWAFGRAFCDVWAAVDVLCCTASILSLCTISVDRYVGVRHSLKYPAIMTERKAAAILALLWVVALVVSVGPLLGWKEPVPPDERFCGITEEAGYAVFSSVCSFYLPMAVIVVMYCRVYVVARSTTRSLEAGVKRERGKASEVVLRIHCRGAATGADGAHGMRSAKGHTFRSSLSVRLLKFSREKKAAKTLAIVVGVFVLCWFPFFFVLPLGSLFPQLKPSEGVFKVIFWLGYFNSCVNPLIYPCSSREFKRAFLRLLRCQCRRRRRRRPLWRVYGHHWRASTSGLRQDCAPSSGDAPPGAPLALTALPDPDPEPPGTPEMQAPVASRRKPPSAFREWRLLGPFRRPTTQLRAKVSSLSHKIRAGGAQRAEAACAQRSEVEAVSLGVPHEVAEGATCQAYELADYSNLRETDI

[4] = molecular target: T3, 5-hydroxytryptamine receptor 1A (Homo sapiens, UniProt P08908); assay: Inhibition of [3H]8-OH-DPAT binding to 5-hydroxytryptamine 1A receptor serotonergic receptor in human HeLa cells; type: cell-based
T3 sequence (P08908 whole entry): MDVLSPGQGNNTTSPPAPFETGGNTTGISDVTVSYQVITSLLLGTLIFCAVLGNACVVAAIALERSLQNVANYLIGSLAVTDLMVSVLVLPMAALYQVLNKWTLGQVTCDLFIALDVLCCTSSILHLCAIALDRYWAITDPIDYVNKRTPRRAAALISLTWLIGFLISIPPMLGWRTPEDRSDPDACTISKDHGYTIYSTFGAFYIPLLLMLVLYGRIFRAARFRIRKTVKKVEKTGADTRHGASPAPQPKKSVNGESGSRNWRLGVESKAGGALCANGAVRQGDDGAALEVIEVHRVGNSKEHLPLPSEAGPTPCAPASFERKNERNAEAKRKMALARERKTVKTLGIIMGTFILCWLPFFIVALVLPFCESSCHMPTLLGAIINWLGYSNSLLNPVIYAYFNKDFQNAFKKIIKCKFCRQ
Summary of the method: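 Membranes from HeLa cells expressing the cloned human 5-HT1A receptor, [3H]-8-OH-DPAT competition binding.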

[5] = molecular target: T4, Adrenergic receptor alpha-2 (Rattus norvegicus, UniProt P22086+P19328+P22909); assay: Inhibition of [3H]- rauwolscine binding to alpha-2 adrenergic receptor in membrane of rat cerebral cortex; type: tissue-based
T4 sequence (P22086 whole entry): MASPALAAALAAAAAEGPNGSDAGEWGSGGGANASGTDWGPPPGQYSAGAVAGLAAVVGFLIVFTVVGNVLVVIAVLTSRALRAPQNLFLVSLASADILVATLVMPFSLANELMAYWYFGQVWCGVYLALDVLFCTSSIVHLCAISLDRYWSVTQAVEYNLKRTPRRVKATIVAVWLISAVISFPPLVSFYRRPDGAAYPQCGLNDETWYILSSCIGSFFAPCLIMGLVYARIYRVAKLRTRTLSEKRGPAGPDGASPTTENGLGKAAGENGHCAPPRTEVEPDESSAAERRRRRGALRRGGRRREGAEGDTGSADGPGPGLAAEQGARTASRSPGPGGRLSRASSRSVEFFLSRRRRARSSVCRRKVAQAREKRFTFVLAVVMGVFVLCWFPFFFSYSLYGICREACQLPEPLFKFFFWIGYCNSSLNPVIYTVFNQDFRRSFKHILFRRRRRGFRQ
T4 sequence (P19328 whole entry): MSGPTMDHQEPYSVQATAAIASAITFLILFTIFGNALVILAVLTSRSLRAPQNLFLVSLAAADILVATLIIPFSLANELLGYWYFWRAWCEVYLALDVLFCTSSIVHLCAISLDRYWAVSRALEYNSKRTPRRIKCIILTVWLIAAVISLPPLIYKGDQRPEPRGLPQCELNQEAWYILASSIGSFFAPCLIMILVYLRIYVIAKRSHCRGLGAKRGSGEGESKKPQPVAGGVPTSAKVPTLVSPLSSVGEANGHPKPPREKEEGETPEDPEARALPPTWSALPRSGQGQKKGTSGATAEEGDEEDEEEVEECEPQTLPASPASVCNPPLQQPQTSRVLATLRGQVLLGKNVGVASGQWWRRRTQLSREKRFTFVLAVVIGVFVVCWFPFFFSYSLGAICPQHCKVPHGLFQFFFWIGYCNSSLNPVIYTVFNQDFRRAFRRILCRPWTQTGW
T4 sequence (P22909 whole entry): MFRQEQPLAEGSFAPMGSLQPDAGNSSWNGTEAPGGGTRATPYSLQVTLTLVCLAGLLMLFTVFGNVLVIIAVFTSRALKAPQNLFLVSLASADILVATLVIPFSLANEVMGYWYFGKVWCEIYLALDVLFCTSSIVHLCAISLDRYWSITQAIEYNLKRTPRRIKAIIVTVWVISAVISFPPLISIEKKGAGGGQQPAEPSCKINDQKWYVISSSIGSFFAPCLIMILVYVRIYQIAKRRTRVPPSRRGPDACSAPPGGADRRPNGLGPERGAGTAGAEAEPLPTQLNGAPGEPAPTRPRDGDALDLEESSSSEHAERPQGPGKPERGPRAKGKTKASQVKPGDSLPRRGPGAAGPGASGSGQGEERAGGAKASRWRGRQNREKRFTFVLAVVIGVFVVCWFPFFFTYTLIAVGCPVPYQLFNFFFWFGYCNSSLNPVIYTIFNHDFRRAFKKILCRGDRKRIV
Summary of the method: (§2)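 Native α2 receptors in rat cerebral cortex membranes, competition binding with [3H]rauwolscine.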

[6] = molecular target: T5, Alpha-1B adrenergic receptor (Homo sapiens, UniProt P35368); assay: Inhibition of [3H]-prazosin binding to cloned human Alpha-1B adrenergic receptor in CHO cells (chinese hamster ovary cells); type: cell-based; summary of the method: as §1
T5 sequence (P35368 whole entry): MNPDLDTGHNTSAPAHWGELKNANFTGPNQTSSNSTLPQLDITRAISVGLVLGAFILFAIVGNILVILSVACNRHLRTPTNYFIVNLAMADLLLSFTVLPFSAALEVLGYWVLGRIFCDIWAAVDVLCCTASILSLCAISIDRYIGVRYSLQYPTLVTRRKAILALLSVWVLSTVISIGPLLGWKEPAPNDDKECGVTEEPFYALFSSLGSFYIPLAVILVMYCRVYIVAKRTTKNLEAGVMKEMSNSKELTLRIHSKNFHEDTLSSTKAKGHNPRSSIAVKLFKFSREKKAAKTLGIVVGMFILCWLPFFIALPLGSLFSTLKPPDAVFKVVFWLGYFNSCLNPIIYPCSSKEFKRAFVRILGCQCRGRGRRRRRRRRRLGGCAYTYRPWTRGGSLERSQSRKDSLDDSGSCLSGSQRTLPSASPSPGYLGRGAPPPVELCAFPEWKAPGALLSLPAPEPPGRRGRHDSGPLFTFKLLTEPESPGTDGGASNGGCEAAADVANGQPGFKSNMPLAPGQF

[7] = molecular target: T6, Alpha-1A adrenergic receptor (Rattus norvegicus, UniProt P43140); assay: Functional Alpha-1A adrenergic receptor antagonistic activity of noradrenaline induced contractions in prostatic portion of rat vas deferens; type: tissue-based; details: read-out: pA2 (converted)
T6 sequence (P43140 whole entry): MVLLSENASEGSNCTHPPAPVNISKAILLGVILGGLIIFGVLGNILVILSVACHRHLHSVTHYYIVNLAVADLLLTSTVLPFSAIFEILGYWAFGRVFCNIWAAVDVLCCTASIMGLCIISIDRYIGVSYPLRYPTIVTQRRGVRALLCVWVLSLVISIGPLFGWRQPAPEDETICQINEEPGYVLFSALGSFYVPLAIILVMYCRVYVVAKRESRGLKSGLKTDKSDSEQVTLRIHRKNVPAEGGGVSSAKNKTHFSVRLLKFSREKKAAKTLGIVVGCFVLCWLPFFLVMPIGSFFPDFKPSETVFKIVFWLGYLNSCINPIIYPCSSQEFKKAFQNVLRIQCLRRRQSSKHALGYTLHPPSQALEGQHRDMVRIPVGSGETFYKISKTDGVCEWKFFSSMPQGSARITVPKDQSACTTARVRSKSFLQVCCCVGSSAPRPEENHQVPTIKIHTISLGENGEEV
Summary of the method: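 Rat vas deferens, prostatic portion. Cumulative noradrenaline concentration-response curves were run with and without antagonist. pA2 came from 6-14 determinations. Where two antagonist concentrations were used and gave similar pA2, antagonism was taken as competitive; otherwise an apparent pA2 was taken at one concentration. Where NO relaxation appeared, 1 µM ODQ was added at least 10 min before the antagonist.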

[8] = molecular target: T5, Alpha-1B adrenergic receptor; assay: Inhibition of [3H]prazosin binding to cloned human Alpha-1B adrenergic receptor in CHO cells (chinese hamster ovary cells); type: cell-based; summary of the method: as §1
[9] = molecular target: T4, Adrenergic receptor alpha-2; assay: Inhibition of [3H]- rauwolscine binding to alpha-2 adrenergic receptor in rat cerebral cortex; type: tissue-based; summary of the method: as §2

Compound	NO2- (mol/mol) [1] [%]	Ki [2] [nM]	Ki [3] [nM]	Ki [4] [nM]	Ki [5] [nM]	Ki [6] [nM]	Kb [7] [nM]	Ki [8] [nM]	Ki [9] [nM]
Cc1c(-c2ccccc2)oc2c(C(=O)NCCCN3CCN(c4ccccc4OCCCO[N+](=O)[O-])CC3)cccc2c1=O	< 1	0.094	3.5	7.2	81.8	1.2	2.29		
Cc1c(-c2ccccc2)oc2c(C(=O)NCCCN3CCN(c4ccccc4OCc4no[n+]([O-])c4C)CC3)cccc2c1=O	1.11	0.16	4.2	1.6	53.5		6.17	4.7	
COc1ccccc1N1CCN(CCCNC(=O)c2cccc3c(=O)c(C)c(-c4ccccc4)oc23)CC1 [UPIDOSIN]							3.8		33.3
Cc1c(-c2ccccc2)oc2c(C(=O)NCCCN3CCN(c4ccccc4OCc4no[n+]([O-])c4C(N)=O)CC3)cccc2c1=O	5.28	1.8	20.4	1.2	359	15.9	10.7		
Cc1c(-c2ccccc2)oc2c(C(=O)NCCCN3CCN(c4ccccc4OCc4no[n+]([O-])c4C#N)CC3)cccc2c1=O	32.3	0.73	3.9	2.2	81.1	6.5	34.7		

— ChEMBL document CHEMBL1145061, “New potential uroselective NO-donor alpha1-antagonists” (J Med Chem, 2003)
